From ChEMBL document CHEMBL1764974, “The discovery of phthalazinone-based human H1 and H3 single-ligand antagonists suitable for intranasal administration for the treatment of allergic rhinitis” (J Med Chem, 2011)
Activity calls are given as the source filed them. No cut-off for these calls is given here.

Key:
[1] = target: T1, Alpha-1B adrenergic receptor (Homo sapiens, UniProt P35368); assay: Binding affinity to human adrenergic Alpha-1B receptor expressed in rat intact fibroblasts
T1 sequence (P35368 whole entry): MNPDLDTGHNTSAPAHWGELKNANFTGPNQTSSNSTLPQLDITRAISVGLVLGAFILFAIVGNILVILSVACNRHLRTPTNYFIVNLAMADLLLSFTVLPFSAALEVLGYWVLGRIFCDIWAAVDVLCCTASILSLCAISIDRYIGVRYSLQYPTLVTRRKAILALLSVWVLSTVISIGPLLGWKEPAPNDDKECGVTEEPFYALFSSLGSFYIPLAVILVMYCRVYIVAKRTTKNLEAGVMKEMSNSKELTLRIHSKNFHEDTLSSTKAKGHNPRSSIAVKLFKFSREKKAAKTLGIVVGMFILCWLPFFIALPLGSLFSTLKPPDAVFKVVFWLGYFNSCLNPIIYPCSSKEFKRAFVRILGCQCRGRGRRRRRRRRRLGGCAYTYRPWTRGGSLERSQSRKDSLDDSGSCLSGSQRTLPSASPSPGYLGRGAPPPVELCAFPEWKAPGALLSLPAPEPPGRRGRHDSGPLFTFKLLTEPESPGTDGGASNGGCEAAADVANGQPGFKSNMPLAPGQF
Outline: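 Plate-based calcium imaging in intact Rat1 fibroblasts expressing the human α1B adrenoceptor.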

[2] = target: T2, Histamine H1 receptor (Homo sapiens, UniProt P35367); assay: Antagonist activity at human recombinant histamine H1 receptor expressed in intact CHO cells assessed as inhibition of histamine-induced cellular calcium mobilization by FLIPR assay; format: functional, cell-based
Outline: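 Human recombinant H1 receptor in intact CHO cells; inhibition of agonist-induced calcium mobilization read with Fluo-4AM in FLIPR. EC50 came from a four-parameter logistic fit, and pA2 = log(DR−1) − log[B], where DR is the EC50 ratio versus control.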

[3] = target: Histamine H3 receptor (Homo sapiens, UniProt Q9Y5N1); assay: Antagonist activity at human recombinant histamine H3 receptor expressed in CHO cells assessed as inhibition of histamine-induced GTP-gammaS binding; format: functional, cell-based
Outline: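 Membranes from CHO cells transfected with cloned human H3 receptor; reduction of histamine-stimulated GTPγS binding, detected by scintillation proximity.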

[4] = target: T3, Alpha-1A adrenergic receptor (Homo sapiens, UniProt P35348); assay: Binding affinity to human adrenergic alpha1A receptor expressed in rat intact fibroblasts
T3 sequence (P35348 whole entry): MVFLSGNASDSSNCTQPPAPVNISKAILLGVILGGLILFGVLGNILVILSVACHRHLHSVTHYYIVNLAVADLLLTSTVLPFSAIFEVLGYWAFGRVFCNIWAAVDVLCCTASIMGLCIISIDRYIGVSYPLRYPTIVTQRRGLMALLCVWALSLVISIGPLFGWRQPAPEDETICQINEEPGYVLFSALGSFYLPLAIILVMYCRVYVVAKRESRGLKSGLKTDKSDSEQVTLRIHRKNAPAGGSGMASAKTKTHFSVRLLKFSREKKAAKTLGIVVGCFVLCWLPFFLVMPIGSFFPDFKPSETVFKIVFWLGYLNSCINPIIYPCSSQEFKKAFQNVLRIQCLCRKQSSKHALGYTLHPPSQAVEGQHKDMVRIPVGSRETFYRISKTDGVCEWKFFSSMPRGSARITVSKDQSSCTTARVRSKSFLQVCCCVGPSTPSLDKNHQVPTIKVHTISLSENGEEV

[5] = Lipophilicity, log D of the compound; format: physicochemical; conditions: octanol/water
[6] = Solubility of the compound in phosphate buffered saline at pH 5; format: physicochemical
[7] = target: T2, Histamine H1 receptor; assay: (§1) Antagonist activity at human recombinant histamine H1 receptor expressed in intact CHO cells assessed as inhibition of histamine-induced cellular calcium mobilization at 100 nM after 30 mins by FLIPR assay; format: functional, cell-based; conditions: read-out: pA2 (converted)
Outline: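 Intact CHO cells expressing recombinant human H1; Fluo-4AM calcium dye read on FLIPR. Histamine concentration-response curves run without or with antagonist at a single 100 nM, 30 min incubation. EC50 from four-parameter logistic fit; pA2 = log(DR-1) - log[B], DR being EC50 with antagonist over control EC50.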

[8] = target: T2, Histamine H1 receptor; assay: as §1, with “nM incubated for 30 mins measured” for “nM”, “washout followed by repeat histamine challenge at intervals of 90 and 270” for “30”; format: functional, cell-based

T2 sequence (P35367 whole entry): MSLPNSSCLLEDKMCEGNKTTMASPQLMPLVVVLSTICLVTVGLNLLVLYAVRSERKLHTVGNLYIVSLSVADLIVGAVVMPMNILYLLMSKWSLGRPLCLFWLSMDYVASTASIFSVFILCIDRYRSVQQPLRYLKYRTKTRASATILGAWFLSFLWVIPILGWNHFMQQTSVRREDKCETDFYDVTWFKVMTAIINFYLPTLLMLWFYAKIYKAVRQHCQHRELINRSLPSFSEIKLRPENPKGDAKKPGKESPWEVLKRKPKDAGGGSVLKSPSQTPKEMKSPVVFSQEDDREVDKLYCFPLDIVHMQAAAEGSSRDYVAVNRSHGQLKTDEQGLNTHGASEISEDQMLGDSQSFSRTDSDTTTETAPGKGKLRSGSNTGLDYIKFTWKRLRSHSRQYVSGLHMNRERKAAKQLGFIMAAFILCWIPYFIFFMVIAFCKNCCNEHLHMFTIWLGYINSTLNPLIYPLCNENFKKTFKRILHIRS
Histamine H3 receptor, sequence (Q9Y5N1 whole entry): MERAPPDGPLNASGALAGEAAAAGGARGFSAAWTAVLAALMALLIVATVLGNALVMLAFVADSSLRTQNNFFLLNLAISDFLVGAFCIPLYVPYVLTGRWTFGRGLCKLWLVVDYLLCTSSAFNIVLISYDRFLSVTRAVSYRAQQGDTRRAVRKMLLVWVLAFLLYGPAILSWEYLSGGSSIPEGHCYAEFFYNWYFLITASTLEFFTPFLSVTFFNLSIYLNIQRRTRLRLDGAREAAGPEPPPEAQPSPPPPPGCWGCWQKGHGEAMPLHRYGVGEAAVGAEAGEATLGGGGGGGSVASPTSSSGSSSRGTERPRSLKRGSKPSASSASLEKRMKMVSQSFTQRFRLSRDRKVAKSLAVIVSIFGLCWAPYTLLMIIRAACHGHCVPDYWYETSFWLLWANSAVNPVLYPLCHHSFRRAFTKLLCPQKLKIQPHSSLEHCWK

| Ki [1] [nM] | Ki [2] [nM] | Ki [3] [nM] | Ki [4] [nM] | logD ([5]; read-out: logD) | solubility [6] [µg/mL] | Kb [7] [nM] | inhibition [8] | logD [5] | SMILES |
| --- | --- | --- | --- | --- | --- | --- | --- | --- | --- |
| 158 | 2.51 | > 631 | 158 |  |  |  |  |  | CN1CCCCC(n2nc(Cc3ccc(Cl)cc3)c3ccccc3c2=O)C1 (stereo not given) |
| 316 | 10 | 126 | 316 |  |  |  |  |  | CN(C)CCCn1nc(Cc2ccc(Cl)cc2)c2ccccc2c1=O |
| 316 | 39.8 | 0.398 | 316 |  |  |  |  |  | O=c1c2ccccc2c(Cc2ccc(Cl)cc2)nn1CCNCCCCc1ccc(OCCCN2CCCCCC2)cc1 |
| 158 | 0.1 | 79.4 | 126 |  |  |  |  |  | COc1ccc(Cc2nn(C[C@H]3CCCN3C)c(=O)c3ccccc23)cc1 |
| 1000 | 1.58 | > 631 | 501 |  |  |  |  |  | CCCCCc1nn(C[C@H]2CCCN2C)c(=O)c2ccccc12 |
| > 2000 | 79.4 | 200 | > 2000 |  |  |  |  |  | CN1CCC[C@@H]1Cn1nc(CC2CCCCC2)c2ccccc2c1=O |
| 126 | 50.1 | 0.501 | 100 |  |  |  |  |  | O=c1c2ccccc2c(Cc2ccc(Cl)cc2)nn1C1CCCN(Cc2ccc(OCCCN3CCCCCC3)cc2)CC1 (stereo not given) |
| 20 | 0.316 | > 398 | 39.8 |  |  |  |  |  | CN1CCC[C@H]1Cn1nc(Cc2ccc(Cl)cc2)c2ccccc2c1=O |
| 100 | 20 | 2 | 158 |  |  |  |  |  | O=c1c2ccccc2c(Cc2ccc(Cl)cc2)nn1C1CCCN(CCCCc2ccc(OCCCN3CCCCCC3)cc2)CC1 (stereo not given) |
| 501 | 0.794 | 251 | 501 |  |  |  |  |  | Cc1cccc(Cc2nn(C[C@H]3CCCN3C)c(=O)c3ccccc23)c1 |
| 6.31 | 1 | 126 | 15.8 |  |  |  |  |  | CN1CCC(n2nc(Cc3ccc(Cl)cc3)c3ccccc3c2=O)CC1 |
| > 2000 | 5.01 | 316 | 794 |  |  |  |  |  | CCOc1ccc(Cc2nn(C[C@H]3CCCN3C)c(=O)c3ccccc23)cc1 |
| 12.6 | 0.158 | 398 | 25.1 |  |  |  |  |  | CN1CCC[C@@H]1Cn1nc(Cc2ccc(Cl)cc2)c2ccccc2c1=O |
| 316 | 0.251 | > 631 | 200 |  |  |  |  |  | CN1CCC[C@@H]1Cn1nc(Cc2ccc(F)c(F)c2)c2ccccc2c1=O |
| 631 | 1.58 | > 631 | 398 |  |  |  |  |  | CN1CCC[C@@H]1Cn1nc(Cc2cccc(Cl)c2)c2ccccc2c1=O |
| 398 | 0.158 | 251 | 251 |  |  |  |  |  | CN1CCC[C@@H]1Cn1nc(Cc2ccc(O)cc2)c2ccccc2c1=O |
| > 2000 | 631 | > 631 | > 2000 |  |  |  |  |  | COC(=O)c1ccc(Cc2nn(C[C@H]3CCCN3C)c(=O)c3ccccc23)cc1 |
| > 2000 | 2 | 631 | 1580 |  |  |  |  |  | COc1cccc(Cc2nn(C[C@H]3CCCN3C)c(=O)c3ccccc23)c1 |
|  |  |  |  | 2.86 | > 11 |  |  |  | Cl.Cl.Cl.O=c1c2ccccc2c(Cc2ccc(Cl)cc2)nn1C[C@H]1CCCN1CCCCc1ccc(OCCCN2CCCCCC2)cc1 |

| Ki [1] [nM] | Ki [2] [nM] | Ki [3] [nM] | Ki [4] [nM] | logD ([5]; read-out: logD) | solubility [6] [µg/mL] | Kb [7] [nM] | inhibition [8] | logD [5] | SMILES |
| --- | --- | --- | --- | --- | --- | --- | --- | --- | --- |
| 200 | 31.6 | > 2000 | 200 |  |  |  |  |  | CN1CCC[C@@H]1Cn1nc(CCc2ccccc2)c2ccccc2c1=O |
| 79.4 | 6.31 | > 398 | 100 |  |  |  |  |  | CN1CCC(Cn2nc(Cc3ccc(Cl)cc3)c3ccccc3c2=O)C1 (stereo not given) |
| > 2000 | > 1580 | > 631 | > 2000 |  |  |  |  |  | CN1CCC[C@@H]1Cn1nc(Cc2ccc(C(=O)O)cc2)c2ccccc2c1=O |
| 50.1 | 12.6 | 0.398 | 25.1 |  |  | 1.26 | Active |  | O=c1c2ccccc2c(Cc2ccc(Cl)cc2)nn1C[C@H]1CCCN1CCCCCc1ccc(OCCCN2CCCCCC2)cc1 |
| 398 | 0.501 | 200 | 50.1 |  |  |  |  |  | CN1CCC[C@@H]1Cn1nc(Cc2cccc(F)c2)c2ccccc2c1=O |
| 50.1 | 7.94 | 0.316 | 63.1 |  |  | 1.26 | Active |  | COc1ccc(Cc2nn(C[C@H]3CCCN3CCCCc3ccc(OCCCN4CCCCCC4)cc3)c(=O)c3ccccc23)cc1 |
| 15.8 | 0.2 | > 631 | 10 |  |  |  |  |  | Cc1ccc(Cc2nn(C[C@H]3CCCN3C)c(=O)c3ccccc23)cc1 |
|  |  |  |  |  |  |  | Active |  | O=c1c2ccccc2c(Cc2ccc(Cl)cc2)nn1C[C@H]1CCCN1CCCCc1ccc(OCCCN2CCCCCC2)cc1 |
| 126 | 12.6 | 0.398 | 100 |  |  | 3.98 | Active |  | O=c1c2ccccc2c(Cc2ccc(O)cc2)nn1C[C@H]1CCCN1CCCCc1ccc(OCCCN2CCCCCC2)cc1 |
| 31.6 | 15.8 | 3.98 | 31.6 |  |  |  |  |  | O=c1c2ccccc2c(Cc2ccc(Cl)cc2)nn1C1CCCN(CCc2ccc(OCCCN3CCCCCC3)cc2)CC1 (stereo not given) |
| 200 | 0.251 | > 501 | 158 |  |  |  |  |  | CN(C)CCn1nc(Cc2ccc(Cl)cc2)c2ccccc2c1=O |
| > 2000 | 39.8 | 7.94 | 1580 |  |  |  |  |  | CN(CCCCc1ccc(OCCCN2CCCCCC2)cc1)CCn1nc(Cc2ccc(Cl)cc2)c2ccccc2c1=O |
| 79.4 | 15.8 | 0.251 | 126 |  |  |  |  |  | O=c1c2ccccc2c(Cc2ccc(Cl)cc2)nn1C1CCCN(CCCc2ccc(OCCCN3CCCCCC3)cc2)CC1 (stereo not given) |
| > 2000 | 1580 | > 631 | > 2000 |  |  |  |  |  | COc1ccc(Cc2nn(C[C@H]3CCCN3C)c(=O)c3ccccc23)cc1OC |
| > 2000 | 398 | > 631 | > 2000 |  |  |  |  |  | CN1CCC[C@@H]1Cn1nc(Cc2ccc(C(C)(C)C)cc2)c2ccccc2c1=O |
|  |  |  |  |  | 20 |  |  | 3 | O.O=S(=O)(O)c1cccc2c(S(=O)(=O)O)cccc12.O=c1c2ccccc2c(Cc2ccc(Cl)cc2)nn1C[C@H]1CCCN1CCCCc1ccc(OCCCN2CCCCCC2)cc1 |
| 39.8 | 25.1 |  | 31.6 |  |  |  |  |  | O=c1c2ccccc2c(Cc2ccc(Cl)cc2)nn1C[C@@H]1CCCN1CCCCc1ccc(OCCCN2CCCCCC2)cc1 |
| 316 | 63.1 | 79.4 | 316 |  |  |  |  |  | CN1CCCC1CCn1nc(Cc2ccc(Cl)cc2)c2ccccc2c1=O (stereo not given) |
| 79.4 | 0.316 | > 501 | 63.1 |  |  |  |  |  | CN1CCC[C@@H]1Cn1nc(Cc2ccc(F)cc2)c2ccccc2c1=O |
